# Assays:
# HCT-8 = test: Growth inhibition of human HCT8 cells; format: functional; conditions: read-out: ED50 (the source's name)
# In short: (§1)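 In-house cytotoxicity assay following an NCI protocol, run on a panel of human tumour lines: KB nasopharyngeal epidermoid carcinoma and HCT-8 ileocecal adenocarcinoma. Potency is reported as ED50 in µg/mL.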
# SK-MEL-5 = test: Growth inhibition of human SK-MEL-5 cells; format: functional; conditions: for EC50: read-out: ED50 (the source's name)
# In short: (§2)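 Tested at the NCI in its human disease-oriented in vitro screen of 60 tumour cell lines, following the Monks et al. methods. Activity is expressed as GI50, given as log molar values.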
# KB = test: Growth inhibition of human KB cells; format: functional; conditions: read-out: ED50 (the source's name); in short: as §1
# COLO 205 = test: Growth inhibition of human COLO205 cells; format: functional; conditions: for EC50: read-out: ED50 (the source's name)
# SNB-75 = test: Growth inhibition of human SNB75 cells; format: functional; in short: as §2
# DLD-1 = test: Growth inhibition of human DLD1 cells; format: functional
# SF-539 = test: Growth inhibition of human SF539 cells; format: functional; in short: as §2
# [1] = Growth inhibition of human LXFL529 cells; format: functional; conditions: LXFL 529
# CCRF-CEM = test: Growth inhibition of human CCRF-CEM cells; format: functional
# SF-268 = test: Growth inhibition of human SF268 cells; format: functional; in short: as §2
# NCI-H226 = test: Growth inhibition of human NCI-H226 cells; format: functional
# [2] = Growth inhibition of human OVACR5 cells; format: functional
# [3] = Growth inhibition of human OVACR8 cells; format: functional
# SR = test: Growth inhibition of human SR cells; format: functional; in short: as §2
# SNB-19 = test: Growth inhibition of human SNB19 cells; format: functional; in short: as §2
# HT-29 = test: Growth inhibition of human HT29 cells; format: functional
# Malme-3M = test: Growth inhibition of human MALME-3M cells; format: functional
# DMS-273 = test: Growth inhibition of human DMS273 cells; format: functional
# SW-620 = test: Growth inhibition of human SW620 cells; format: functional; in short: as §2
# NCI-H322M = test: Growth inhibition of human NCI-H322M cells; format: functional
# SK-MEL-28 = test: Growth inhibition of human SK-MEL-28 cells; format: functional; in short: as §2
# KM-20L2 = test: Growth inhibition of human KM20L2 cells; format: functional
# SK-OV-3 = test: Growth inhibition of human SK-OV-3 cells; format: functional; in short: as §2
# SK-MEL-2 = test: Growth inhibition of human SK-MEL-2 cells; format: functional; in short: as §2
# HOP-92 = test: Growth inhibition of human HOP92 cells; format: functional
# KM12 = test: Growth inhibition of human KM12 cells; format: functional
# [4] = Growth inhibition of human […] cells; format: functional
# LOX IMVI = test: Growth inhibition of human LOX IMVI cells; format: functional
# M14 = test: Growth inhibition of human M14 cells; format: functional
# MOLT-4 = test: Growth inhibition of human MOLT4 cells; format: functional
# TK-10 = test: Growth inhibition of human TK10 cells; format: functional; in short: as §2
# NCI-H460 = test: Growth inhibition of human NCI-H460 cells; format: functional
# HCC 2998 = test: Growth inhibition of human HCC2998 cells; format: functional
# HCT-15 = test: Growth inhibition of human HCT15 cells; format: functional
# [5] = Growth inhibition of human RPMI8266 cells; format: functional
# [6] = Growth inhibition of human DMS144 cells; format: functional
# UO-31 = test: Growth inhibition of human UO31 cells; format: functional; in short: as §2
# HCT-116 = test: Growth inhibition of human HCT116 cells; format: functional
# A549 = test: Growth inhibition of human A549 cells; format: functional
# NCI-H522 = test: Growth inhibition of human NCI-H522 cells; format: functional
# IGROV-1 = test: Growth inhibition of human IGROV1 cells; format: functional
# ACHN = test: Growth inhibition of human ACHN cells; format: functional
# K562 = test: Growth inhibition of human K562 cells; format: functional
# M19-MEL = test: Growth inhibition of human M19-MEL cells; format: functional
# SN12C = test: Growth inhibition of human SN12C cells; format: functional; in short: as §2
# [7] = Growth inhibition of human HL60(TB) cells; format: functional, HL-60(TB); conditions: HL-60
# HOP-62 = test: Growth inhibition of human HOP62 cells; format: functional
# 786-0 = test: Growth inhibition of human 786-0 cells; format: functional
# UACC-62 = test: Growth inhibition of human UACC62 cells; format: functional; in short: as §2
# U-251 = test: Growth inhibition of human U251 cells; format: functional; in short: as §2
# XF498 = test: Growth inhibition of human XF498 cells; format: functional; in short: as §2
compound,measurement,setting,value
COc1ccc2[nH]c3c(c2c1)C(=O)C=C(C)C3=O,EC50,HCT-8,6.03 µg/mL
same,EC50,SK-MEL-5,6.22 µg/mL
same,EC50,KB,5.08 µg/mL
same,EC50,COLO 205,> 20 µg/mL
COc1cccc2c3c([nH]c12)C(=O)C(C)=CC3=O,EC50,HCT-8,4.7 µg/mL
same,EC50,SK-MEL-5,5.5 µg/mL
same,EC50,KB,0.92 µg/mL
same,EC50,COLO 205,5.18 µg/mL
CC1=CC(=O)c2c([nH]c3ccc(C)cc23)C1=O,EC50,HCT-8,5.47 µg/mL
same,EC50,SK-MEL-5,5.29 µg/mL
same,EC50,KB,4.6 µg/mL
same,EC50,COLO 205,3.2 µg/mL
COc1cc(Cn2c3ccccc3c3cc(C)cc(OC)c32)cc2c1[nH]c1ccccc12,GI50,SNB-75,22.9 µM
same,GI50,DLD-1,25.1 µM
same,GI50,SF-539,9.77 µM
same,GI50,[1],17 µM
same,GI50,CCRF-CEM,12 µM
same,GI50,SF-268,17.4 µM
same,GI50,NCI-H226,17 µM
same,GI50,[2],25.1 µM
same,GI50,[3],10.5 µM
same,GI50,SR,16.6 µM
same,GI50,SNB-19,25.1 µM
same,GI50,HT-29,17 µM
same,GI50,Malme-3M,25.1 µM
same,GI50,DMS-273,15.1 µM
same,GI50,SW-620,13.5 µM
same,GI50,NCI-H322M,25.1 µM
same,GI50,SK-MEL-28,25.1 µM
same,GI50,KM-20L2,15.5 µM
same,GI50,SK-OV-3,25.1 µM
same,GI50,SK-MEL-2,25.1 µM
same,GI50,HOP-92,5.37 µM
same,GI50,KM12,10.2 µM
same,GI50,[4],10.2 µM
same,GI50,LOX IMVI,8.13 µM
same,GI50,M14,6.31 µM
same,GI50,SK-MEL-5,25.1 µM
same,GI50,MOLT-4,8.51 µM
same,GI50,TK-10,25.1 µM
same,GI50,NCI-H460,10.7 µM
same,GI50,HCC 2998,25.1 µM
same,GI50,COLO 205,25.1 µM
same,GI50,HCT-15,17 µM
same,GI50,[5],25.1 µM
same,GI50,[6],20 µM
same,GI50,UO-31,25.1 µM
same,GI50,HCT-116,25.1 µM
same,GI50,A549,23.4 µM
same,GI50,NCI-H522,5.37 µM
same,GI50,IGROV-1,25.1 µM
same,GI50,ACHN,12.3 µM
same,GI50,K562,9.77 µM
same,GI50,M19-MEL,25.1 µM
same,GI50,SN12C,25.1 µM
same,GI50,[7],12.3 µM
same,GI50,HOP-62,6.61 µM
same,GI50,786-0,25.1 µM
same,GI50,UACC-62,15.1 µM
same,GI50,U-251,25.1 µM
COc1ccc2[nH]c3c(c2c1)C(=O)C(C)=CC3=O,EC50,HCT-8,7.91 µg/mL
same,EC50,SK-MEL-5,0.55 µg/mL
same,EC50,KB,0.76 µg/mL
same,EC50,COLO 205,0.87 µg/mL
CC1=CC(=O)c2c([nH]c3ccc(F)cc23)C1=O,EC50,HCT-8,4.76 µg/mL
same,EC50,SK-MEL-5,5.5 µg/mL
same,EC50,KB,2.03 µg/mL
same,EC50,COLO 205,4.5 µg/mL
COc1cc(CO)cc2c1[nH]c1ccccc12 [KOENOLINE],GI50,NCI-H226,1.74 µM
same,TGI,NCI-H226; read-out: pTGI,5.25 µM
COc1cc(Cc2c(C)cc(OC)c3[nH]c4ccccc4c23)cc2c1[nH]c1ccccc12,GI50,SNB-75,5.75 µM
same,GI50,DLD-1,8.91 µM
same,GI50,SF-539,4.57 µM
same,GI50,[1],4.17 µM
same,GI50,CCRF-CEM,8.51 µM
same,GI50,SF-268,6.92 µM
same,GI50,NCI-H226,4.68 µM
same,GI50,[2],5.01 µM
same,GI50,[3],4.57 µM
same,GI50,SR,7.76 µM
same,GI50,SNB-19,5.89 µM
same,GI50,HT-29,7.76 µM
same,GI50,Malme-3M,4.47 µM
same,GI50,DMS-273,7.59 µM
same,GI50,SW-620,8.13 µM
same,GI50,NCI-H322M,7.24 µM
same,GI50,SK-MEL-28,8.71 µM
same,GI50,KM-20L2,5.25 µM
same,GI50,SK-OV-3,8.71 µM
same,GI50,SK-MEL-2,3.98 µM
same,GI50,HOP-92,7.59 µM
same,GI50,KM12,5.37 µM
same,GI50,[4],5.37 µM
same,GI50,LOX IMVI,3.89 µM
same,GI50,M14,5.13 µM
same,GI50,SK-MEL-5,3.98 µM
same,GI50,MOLT-4,5.75 µM
same,GI50,TK-10,12 µM
same,GI50,NCI-H460,5.13 µM
same,GI50,HCC 2998,5.37 µM
same,GI50,COLO 205,12 µM
same,GI50,HCT-15,6.92 µM
same,GI50,[5],10 µM
same,GI50,[6],10.5 µM
same,GI50,UO-31,6.03 µM
same,GI50,HCT-116,9.12 µM
same,GI50,A549,5.75 µM
same,GI50,NCI-H522,5.01 µM
same,GI50,IGROV-1,9.12 µM
same,GI50,ACHN,4.68 µM
same,GI50,XF498,6.03 µM
same,GI50,K562,7.24 µM
same,GI50,M19-MEL,9.77 µM
same,GI50,SN12C,6.46 µM
same,GI50,[7],7.94 µM
same,GI50,HOP-62,5.5 µM
same,GI50,786-0,5.37 µM
same,GI50,UACC-62,5.62 µM
same,GI50,U-251,5.01 µM
